Measured values published in ChEMBL document CHEMBL2069274, “Novel 3-nitro-1H-1,2,4-triazole-based amides and sulfonamides as potential antitrypanosomal agents” (J Med Chem, 2012).
Activity calls are given as the source filed them. No cut-off for these calls is given here.

What was measured:
[1] = system: Trypanosoma brucei rhodesiense; assay: Antitrypanosomal activity against Trypanosoma brucei rhodesiense STIB 900 trypomastigotes; assay type: functional, organism-based
Outline: (§1)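 96-well format screens: bloodstream-form T. b. rhodesiense trypomastigotes, T. cruzi amastigotes within infected L6 rat skeletal myoblasts, axenically grown L. donovani amastigotes, and uninfected L6 cells for cytotoxicity. IC50 (μM) obtained by linear regression from sigmoidal dose–inhibition curves.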

Trypanosoma cruzi [2] = assay: Antitrypanosomal activity against Trypanosoma cruzi Tulahuen C4 amastigotes; assay type: functional, organism-based; outline: as §1
Leishmania donovani = assay: Antileishmanial activity against Leishmania donovani MHOM-ET67/L82 amastigotes; assay type: functional, organism-based; outline: as §1
L6 = assay: Cytotoxicity against rat L6 cells; assay type: cell-based; outline: as §1
[3] = system: Trypanosoma brucei brucei; assay: Antitrypanosomal activity against bloodstream form of Trypanosoma brucei brucei Lister 427 clone 221a; assay type: functional, organism-based
Outline: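 Bloodstream-form parasites seeded at 1 × 10^3 per ml in growth medium with a range of compound concentrations; where required, TbNTR expression induced with tetracycline (1 μg/mL). Incubation 3 days at 37 °C, then Alamar blue added for a further 16 h. Cell density read and IC50 determined.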

[4] = system: Trypanosoma brucei brucei; assay: Activity of Trypanosoma brucei brucei recombinant Type I nitroreductase assessed as oxidised NADH level by spectrophotometric analysis
Outline: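 His-tagged recombinant TbNTR, purified, assayed spectrophotometrically at 340 nm with nitrotriazole substrate (100 μM) and NADH (100 μM); activity expressed as nmol NADH oxidized min−1 mg−1 enzyme.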

[5] = target: Trypanothione reductase (Trypanosoma brucei brucei) (UniProt P39051); assay: Inhibition of Trypanosoma brucei brucei trypanothione reductase at <100 uM
Trypanosoma cruzi [6] = assay: Ratio of benznidazole IC50 to compound IC50 for Trypanosoma cruzi Tulahuen C4 amastigotes; assay type: functional
[7] = Selectivity index, ratio of IC50 for rat L6 cells to IC50 for Trypanosoma cruzi Tulahuen C4 amastigotes
[8] = Selectivity index, ratio of IC50 for rat L6 cells to IC50 for Trypanosoma brucei rhodesiense STIB900 trypomastigotes
[9] = system: Trypanosoma brucei brucei; assay: Antitrypanosomal activity against bloodstream form of Trypanosoma brucei brucei Lister 427 clone 221a overexpressing tet-inducible NTR in absence of tetracycline after 3 days; conditions: 72 h
[10] = system: Trypanosoma brucei brucei; assay: Antitrypanosomal activity against bloodstream form of Trypanosoma brucei brucei Lister 427 clone 221a overexpressing tet-inducible NTR in presence of tetracycline after 3 days; conditions: 72 h
[11] = system: Trypanosoma brucei brucei; assay: Selectivity ratio of IC50 for Trypanosoma brucei brucei Lister 427 clone 221a overexpressing tet-inducible NTR in absence of tetracycline to IC50 for Trypanosoma brucei brucei overexpressing tet-inducible NTR in presence of tetracyclin
[12] = Selectivity index, ratio of IC50 for rat L6 cells to IC50 for Leishmania donovani MHOM-ET67/L82 amastigotes

Chain of Trypanothione reductase (Trypanosoma brucei brucei) (P39051 whole entry, looked up): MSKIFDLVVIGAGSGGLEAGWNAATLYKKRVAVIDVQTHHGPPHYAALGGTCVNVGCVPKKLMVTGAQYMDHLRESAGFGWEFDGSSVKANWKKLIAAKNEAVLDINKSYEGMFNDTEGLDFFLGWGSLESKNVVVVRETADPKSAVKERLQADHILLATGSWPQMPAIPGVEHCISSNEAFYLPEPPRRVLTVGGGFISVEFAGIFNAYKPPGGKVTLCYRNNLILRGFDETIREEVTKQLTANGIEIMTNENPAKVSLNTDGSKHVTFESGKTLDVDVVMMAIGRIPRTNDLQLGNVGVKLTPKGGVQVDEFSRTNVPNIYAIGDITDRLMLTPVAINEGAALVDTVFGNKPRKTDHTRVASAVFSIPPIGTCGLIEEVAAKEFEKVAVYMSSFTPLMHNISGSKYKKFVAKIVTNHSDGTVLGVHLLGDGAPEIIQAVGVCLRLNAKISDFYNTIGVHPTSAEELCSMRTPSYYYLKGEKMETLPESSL

Compound | IC50 [1] [µM] | IC50 (Trypanosoma cruzi [2]) [nM] | IC50 (Leishmania donovani) [µM] | IC50 (L6) [µM] | IC50 [3] [nM] | Activity [4] | inhibition [5] | Ratio IC50 (Trypanosoma cruzi [6]) | selectivity ratio [7] | selectivity ratio [8] | IC50 [9] [µM] | IC50 [10] [nM] | Ratio IC50 [11] | selectivity ratio [12]
O=[N+]([O-])c1ncn(CCCNS(=O)(=O)c2ccc(C(F)(F)F)cc2)n1 | 0.504 | 359 | 13.1 | 235 | 3400 | Active | inactive | 4.4 | 656 | 467 | 7.83 | 250 | 31 | 
O=[N+]([O-])c1ncn(CCCNS(=O)(=O)c2ccc(Cl)s2)n1 | 1.99 | 438 | 33 | 244 | 2300 |  |  | 3.6 | 556 | 122 | 4.34 | 230 | 19 | 7.4
O=C(Cn1cnc([N+](=O)[O-])n1)Nc1nc2ccc(Cl)cc2s1 | 48.5 | 6590 | 5.82 | 163 |  |  |  | 0.2 | 24.8 | 3.4 |  |  |  | 28
O=C(Cn1cnc([N+](=O)[O-])n1)Nc1nc2cc(Cl)ccc2o1 | 34.4 | 7880 | 4.68 | 26.3 |  |  |  | 0.2 | 3.3 | < 1 |  |  |  | 5.6
O=[N+]([O-])c1ncn(CCCCNS(=O)(=O)c2ccc(OC(F)(F)F)cc2)n1 | 0.477 | 203 | 7.8 | 112 |  |  |  | 7.7 | 552 | 235 |  |  |  | 14.4
O=C(NCCn1cnc([N+](=O)[O-])n1)c1ccc(C(F)(F)F)cc1 | 3.16 | 438 | 33.4 | > 274 | 1300 | Active | inactive | 3.6 | > 625 |  | 1.26 | 90 | 14 | 
Cc1ccc2nc(NC(=O)Cn3cnc([N+](=O)[O-])n3)sc2c1 | 11.5 | 1800 | 5.91 | 170 |  |  |  | 0.9 | 94.4 | 14.8 |  |  |  | 28.7
O=C(NCCCn1cnc([N+](=O)[O-])n1)c1ccc2ccccc2n1 | 3.22 | 138 | 19.9 | 218 | > 10000 | Active | inactive | 11.3 | 1580 |  |  |  |  | 
